In ChEMBL document CHEMBL1275434, “In vitro evaluation of CBR-2092, a novel rifamycin-quinolone hybrid antibiotic: studies of the mode of action in Staphylococcus aureus” (Antimicrob Agents Chemother, 2008):
In brackets after ≈: the same amount, converted by molar mass. Activity calls are given as the source filed them. The calls are words filed in the database; no cut-off is given here.

Tests used:
Staphylococcus aureus [1] = assay: Antimicrobial activity against Staphylococcus aureus CB1418 harboring rpoB H481Y and gyrA D705N mutant genes selected after 0.1 ug/ml drug exposure by broth microdilution method
Staphylococcus aureus [2] = assay: Antimicrobial activity against Staphylococcus aureus CB814 harboring fluoroquinolone-resistant gyrA S84L and parC S80F mutant genes by broth microdilution method; assay type: functional
In short: (§1)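 CLSI broth microdilution MIC in cation-adjusted Mueller-Hinton (MHII) broth supplemented with 0.002% (vol/vol) polysorbate 80, included to limit compound loss to plastic surfaces.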

Staphylococcus aureus [3] = assay: Antimicrobial activity against Staphylococcus aureus CB1887 harboring rpoB R484H, L520 deficient gyrA, […], R236 duplicated parC and parC H103Y mutant genes selected after ABT-719 exposure for 20 days by broth microdilution method; assay type: functional; details: CB1887, 480 h
In short: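 CLSI broth microdilution MIC in MHII with 0.002% polysorbate 80 against strains from 20–21 days of stepwise passage of rifamycin- and/or quinolone-resistant parents; CBR-2092 passages used MHII with 0.002% polysorbate 80.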

Staphylococcus aureus [4] = assay: Antimicrobial activity against wild-type Staphylococcus aureus CB190 by broth microdilution method; assay type: functional
In short: as §1

[5] = Inhibition of Staphylococcus aureus RpoB H481Y mutant
In short: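 Recombinant S. aureus σA RNA polymerase holoenzyme carrying RpoB H481Y. Single-round transcription of the pGL2B-T7A1-G-less template. The 272-nt G-less RNA product is quantified by gel electrophoresis. IC50 is the concentration that inhibits 50% of product formed without inhibitor.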

Staphylococcus aureus [6] = assay: Activity at Staphylococcus aureus wild-type GyrA
In short: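 Recombinant S. aureus gyrase (wild-type GyrA with His-tagged GyrB; 250 U per μg). SDS/proteinase K stop. Gel quantitation of linear cleavage product gave CC50, the mean of two or more assays.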

Staphylococcus aureus [7] = assay: Inhibition of protein synthesis in Staphylococcus aureus CB190 assessed as decrease in L-[3,4,5-3H]leucine incorporation at 0.5 ug/ml; assay type: functional, organism-based
Staphylococcus aureus [8] = assay: Antimicrobial activity against Staphylococcus aureus CB1884 by broth microdilution method; assay type: functional
In short: (§2)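 CLSI broth microdilution MIC in MHII broth with 0.002% (vol/vol) polysorbate 80. Isolates came from daily stepwise broth passage at sub-MIC drug (MHII without polysorbate 80, 10^6 CFU/ml inoculum, 20–24 h shaking at 37°C), were purified drug-free, and were sequenced at target loci.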

Staphylococcus aureus [9] = assay: Antimicrobial activity against Staphylococcus aureus CB1421 harboring rpoB H481Y, parC S80F and gyrA S84L mutant genes selected after 0.18 ug/ml drug exposure by broth microdilution method; assay type: functional
In short: (§3)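 CLSI broth microdilution MIC in cation-adjusted Mueller-Hinton (MHII) broth with 0.002% (vol/vol) polysorbate 80. Single-step mutants were selected on agar […], purified by drug-free passage, their phenotype re-verified, and resistance loci sequenced.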

Staphylococcus aureus [10] = assay: Antimicrobial activity against Staphylococcus aureus CB1953 harboring rpoB H481Y, gyrA S84L, gyrA V598I, parC S80F, parC R570H mutant genes selected after CBR-2092 exposure for 7 days by agar dilution method; assay type: functional; details: CB1953, 168 h
In short: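 CLSI agar dilution MIC on MHII base medium against strains from multistep passage (up to 20–21 days) of parents with preexisting rifamycin and/or quinolone resistance.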

Staphylococcus aureus [11] = assay: Inhibition of protein synthesis in quinolone-resistant Staphylococcus aureus CB814 harboring gyrA S84L and parC S80F mutant genes assessed as decrease in L-[3,4,5-3H]leucine incorporation at 0.5 ug/ml; assay type: functional, organism-based
In short: (§4)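 Time-course radiolabel incorporation in S. aureus cultures with test agent. Precursors: [methyl-3H]thymidine (DNA), [5,6-3H]uridine (RNA), L-[3,4,5-3H]leucine (protein), [2,3-3H]D-alanine (cell wall). At each time point, incorporation with agent is expressed relative to the DMSO-treated control culture as percent incorporation. Time-zero incorporation is set to 100%.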

Staphylococcus aureus [12] = assay: Inhibition of protein synthesis in rifamycin-resistant Staphylococcus aureus CB370 harboring rpoB H481Y mutant gene assessed as decrease in L-[3,4,5-3H]leucine incorporation at 0.5 ug/ml; assay type: functional, organism-based
In short: as §4

Staphylococcus aureus [13] = assay: Antimicrobial activity against Staphylococcus aureus CB1953 harboring rpoB H481Y, gyrA S84L, gyrA V598I, parC S80F, parC R570H mutant genes selected after CBR-2092 exposure for 7 days by broth microdilution method; assay type: functional; details: CB1953, 168 h
In short: as §1

Staphylococcus aureus [14] = assay: Inhibition of DNA synthesis in quinolone-resistant Staphylococcus aureus CB814 harboring gyrA S84L and parC S80F mutant genes assessed as decrease in [methyl-3H]thymidine incorporation at 0.5 ug/ml; assay type: functional, organism-based
In short: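 Macromolecular synthesis time course in S. aureus, measuring incorporation of [methyl-3H]thymidine (DNA), [5,6-3H]uridine (RNA) or [2,3-3H]D-alanine (cell wall). At each time point, incorporation is expressed as percent of the DMSO-treated control culture. Incorporation at time zero is set to 100%.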

Staphylococcus aureus [15] = assay: Antimicrobial activity against rifampin-sensitive Staphylococcus aureus CB190 harboring rpoB Q468L mutant gene by broth microdilution method; assay type: functional
In short: as §1

Staphylococcus aureus [16] = assay: Antimicrobial activity against Staphylococcus aureus CB1417 harboring rpoB H481Y and gyrA G532V mutant genes selected after 0.1 ug/ml drug exposure by broth microdilution method
Staphylococcus aureus [17] = assay: Antimicrobial activity against Staphylococcus aureus CB370 harboring rpoB H481Y mutant gene by broth microdilution method; assay type: functional
In short: as §1

Staphylococcus aureus [18] = assay: Antimicrobial activity against Staphylococcus aureus CB1882 harboring rpoB R484H mutant gene, L520 deficient gyrA gene and R236 duplicated parC gene by agar dilution method; assay type: functional
In short: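 CLSI agar dilution MIC on MHII base medium against stepwise-passage isolates; passage was in MHII broth without polysorbate 80, daily at 37°C.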

Staphylococcus aureus [19] = assay: Antimicrobial activity against Staphylococcus aureus CB1354 harboring rpoB H481Y, parC S80F, parE R455H and gyrA S84L mutant genes selected after 0.53 ug/ml drug exposure by broth microdilution method; assay type: functional
Staphylococcus aureus [20] = assay: Antimicrobial activity against Staphylococcus aureus CB1880 harboring rpoB R484H mutant gene by broth microdilution method; assay type: functional
In short: as §2

Staphylococcus aureus [21] = assay: Antimicrobial activity against Staphylococcus aureus CB1882 harboring rpoB R484H mutant gene, L520 deficient gyrA gene and R236 duplicated parC gene; assay type: functional
Staphylococcus aureus [22] = assay: Activity at Staphylococcus aureus wild-type DNA topoisomerase 4 subunit ParC
In short: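 Recombinant S. aureus topoisomerase IV (wild-type ParC with ParE; specific activity 25 to 30 U per μg). Stopped with SDS/proteinase K. Linear DNA quantified on gel; CC50 is the mean of two or more assays.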

Staphylococcus aureus [23] = assay: Antimicrobial activity against Staphylococcus aureus CB1430 harboring rpoB H481Y, parE E474K and gyrA S84L mutant genes selected after 0.18 ug/ml drug exposure by broth microdilution method; assay type: functional
In short: as §3

Staphylococcus aureus [24] = assay: Antimicrobial activity against rifampin-sensitive Staphylococcus aureus CB190 harboring rpoB H481Y mutant gene by broth microdilution method; assay type: functional
In short: as §1

Staphylococcus aureus [25] = assay: Antimicrobial activity against rifampin-sensitive Staphylococcus aureus CB190 harboring rpoB H481N mutant gene by broth microdilution method; assay type: functional
In short: as §1

CO[C@H]1/C=C/O[C@@]2(C)Oc3c(C)c(O)c4c(O)c(c(/C=N/N5CCC(N(C)C6([C@@H]7CCN(c8c(F)cn9c(=O)c(C(=O)O)cc(C%10CC%10)c9c8C)C7)CC6)CC5)c(O)c4c3C2=O)NC(=O)/C(C)=C\C=C\[C@H](C)[C@H](O)[C@@H](C)[C@@H](O)[C@@H](C)[C@H](OC(C)=O)[C@@H]1C
MIC (Staphylococcus aureus [1]): 0.5 µg/mL (≈ 0.415 µM) | MIC (Staphylococcus aureus [2]): 0.015 µg/mL (≈ 0.0124 µM) | MIC (Staphylococcus aureus [3]): > 250 µg/mL | MIC (Staphylococcus aureus [4]): 0.015 µg/mL (≈ 0.0124 µM) | IC50 [5]: > 25 µM | CC50 (Staphylococcus aureus [6]): 1.5 µM | Activity (Staphylococcus aureus [7]): Active | MIC (Staphylococcus aureus [8]): 64 µg/mL (≈ 53.1 µM) | MIC (Staphylococcus aureus [9]): 1 µg/mL (≈ 0.83 µM) | MIC (Staphylococcus aureus [10]): 2 µg/mL (≈ 1.66 µM) | Activity (Staphylococcus aureus [11]): Active | Activity (Staphylococcus aureus [12]): Active | MIC (Staphylococcus aureus [13]): 16 µg/mL (≈ 13.3 µM) | Activity (Staphylococcus aureus [14]): Active | MIC (Staphylococcus aureus [15]): 0.25 µg/mL (≈ 0.207 µM) | MIC (Staphylococcus aureus [16]): 0.5 µg/mL (≈ 0.415 µM) | MIC (Staphylococcus aureus [17]): 0.12 µg/mL (≈ 0.0996 µM) | MIC (Staphylococcus aureus [18]): 0.5 µg/mL (≈ 0.415 µM) | MIC (Staphylococcus aureus [19]): 16 µg/mL (≈ 13.3 µM) | MIC (Staphylococcus aureus [20]): 0.12 µg/mL (≈ 0.0996 µM) | Time (Staphylococcus aureus [21]): 45 min | CC50 (Staphylococcus aureus [22]): 1.7 µM | MIC (Staphylococcus aureus [23]): 16 µg/mL (≈ 13.3 µM) | MIC (Staphylococcus aureus [24]): 0.12 µg/mL (≈ 0.0996 µM) | MIC (Staphylococcus aureus [25]): 0.25 µg/mL (≈ 0.207 µM)
